# Screening results: PubChem BioAssay, several laboratories
# Rows were chosen to be rich in hits. Some 6.9% of all compounds tested hit in one or more screens of this group.
# FAK blocker: inhibitors of human focal adhesion kinase; Q05397; biochemical FAK kinase activity assay; inhibition, %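 (tested at 7 µM)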; 97,000 tested, 0.84% active; in the data active means inhibition above about 19%;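 further: 0% = DMSO and 100% = reference compound high control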
# Target sequence (Q05397 whole entry, looked up): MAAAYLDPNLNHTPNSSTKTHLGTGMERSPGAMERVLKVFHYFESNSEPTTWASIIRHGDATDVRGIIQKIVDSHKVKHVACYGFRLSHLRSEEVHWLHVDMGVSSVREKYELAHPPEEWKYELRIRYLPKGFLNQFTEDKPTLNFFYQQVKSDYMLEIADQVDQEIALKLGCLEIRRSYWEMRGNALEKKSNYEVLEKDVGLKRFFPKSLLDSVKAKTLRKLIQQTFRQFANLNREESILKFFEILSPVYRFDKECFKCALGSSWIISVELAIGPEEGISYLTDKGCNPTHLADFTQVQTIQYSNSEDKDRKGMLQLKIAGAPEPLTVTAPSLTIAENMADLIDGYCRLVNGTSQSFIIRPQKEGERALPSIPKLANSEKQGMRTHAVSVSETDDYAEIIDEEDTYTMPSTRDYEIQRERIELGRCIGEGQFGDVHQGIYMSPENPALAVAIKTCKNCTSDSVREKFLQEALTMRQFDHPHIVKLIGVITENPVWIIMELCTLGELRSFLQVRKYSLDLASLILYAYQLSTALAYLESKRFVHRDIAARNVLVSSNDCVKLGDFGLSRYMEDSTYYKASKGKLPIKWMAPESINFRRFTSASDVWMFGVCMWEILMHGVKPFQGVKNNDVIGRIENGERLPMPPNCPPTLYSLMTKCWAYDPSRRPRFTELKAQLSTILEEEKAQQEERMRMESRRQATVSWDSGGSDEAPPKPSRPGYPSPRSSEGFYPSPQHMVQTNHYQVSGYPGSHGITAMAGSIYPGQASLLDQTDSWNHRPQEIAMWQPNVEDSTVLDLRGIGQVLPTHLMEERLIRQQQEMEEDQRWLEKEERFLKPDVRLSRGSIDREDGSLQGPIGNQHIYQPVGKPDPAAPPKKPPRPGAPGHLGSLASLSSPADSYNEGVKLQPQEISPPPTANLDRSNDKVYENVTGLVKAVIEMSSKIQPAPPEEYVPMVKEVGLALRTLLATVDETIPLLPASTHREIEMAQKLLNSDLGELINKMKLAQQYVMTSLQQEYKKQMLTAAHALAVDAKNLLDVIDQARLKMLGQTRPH
# tolC growth inh: E. coli tolC mutant growth inhibition. 65,000 tested, 2.2% active. growth inhibition, % at 10 µM (by protocol). E. coli BW25113 tolC mutant growth, OD615;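 active means growth inhibition at or above a cutoff equal to the mean over every tested compound plus 3 SD, cut at about 60% in these data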;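 further: growth measured after 20 h incubation at 37 °C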
#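 Material: E. coli BW25113 ΔtolC::kan, tolC deletion mutant strain. Measure: percent growth inhibition. Schedule: 37 °C, 20 h exposure. Doses: single-point testing at 10 µM. Signal: A615 absorbance measurement. Buffer or medium: kanamycin-containing LB broth (50 µg/mL).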
# Candida biofilm: kills Candida albicans biofilms; 85,000 tested, 0.14% active; AID 834; C. albicans biofilm + clotrimazole, Alamar Blue; inhibition, % at 6 µM;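 active means inhibition above 20%; inactive means inhibition below 20%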;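 further: preformed 24 hr biofilms exposed to compound for 48 hr; 0% = biofilm without compound and 100% = blank killed by clotrimazole plus chlorhexidine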
# PostGolgi ctrl: yeast control strain growth, post-Golgi counter-screen. efflux-deficient yeast background strain, growth absorbance A615, 16 h. inhibition, % at 10 µM. 98,000 tested, 5% active. AID 738
# PostGolgi yeast: growth inhibition of a yeast mutant, post-Golgi transport screen | inhibition, % at 10 µM | post-Golgi transport phenotypic cell assay | 98,000 tested, 0.9% active;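 further: yeast cells grown in 1536-well plates; yeast grown about 18 h at 30C before absorbance read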
# PTK2B oligo ant: antagonists of human Pyk2 oligomerization. z-score (the deposit names both 25 µM and 10 µM). Q293 cells, Pyk2 FERM NanoBiT luminescence; stronger effect = lower value. AID 1347419. Q14289. 99,000 tested, 0.83% active;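 active means Z-score of -3 or lower, scaled per plate to the spread of control and sample wells; inactive means z-score above -3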;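 further: negative z-score means lost luminescence so less FERM oligomerization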
# The depositor's hits bear a star; x = no result given. Unless noted, no stated cut-off is given here; in the data, active means inhibition above about 30%; inactive means the rest.
SMILES,FAK blocker,tolC growth inh,Candida biofilm,PostGolgi ctrl,PostGolgi yeast,PTK2B oligo ant
COc1ccc2c(c1)sc1nc(-c3ccccc3)cn12,x,99*,1,10,7,-1.5
O=C(Nc1ccc(N2CCOCC2)cc1)Nc1ccc2nc(-c3ccco3)c(-c3ccco3)nc2c1,11,2,6,-2,-7,-1.6
Cc1cc(NC(=O)Cn2nnc3sc4c(c3c2=O)CCC(C(C)(C)C)C4)no1 (centres undefined),6,76*,x,31*,3,0.05
COc1ccc(-c2cc(C(F)(F)F)nc(N3CCOCC3)n2)cc1OC,-3,26,8,9,-4,-0.57
COC(=O)c1c(O)ccc(Oc2ccccc2)c1C(=O)OC,x,-8,5,14,-11,-0.05
COc1ccc(OC)c2[nH]c(=O)c(CCNS(=O)(=O)c3ccc(Cl)cc3)cc12,1,-5,6,8,-2,-0.69
CC(C)(C)c1ccc(S(=O)(=O)CC(O)CSc2nc3c(cc2C#N)CCCC3)cc1 (centres undefined),1,x,4,25,10,0.14
Cc1ccc(CNC(=O)c2sccc2-n2cccc2)cc1,9,26,-2,30*,16,0.42
O=C(Cc1cccs1)N1CCC(c2nc3c(nnn3Cc3ccccc3Cl)c(=O)[nH]2)CC1,5,36,7,28,4,-0.97
O=C(NCc1ccccn1)C1CCN(S(=O)(=O)c2ccccc2)CC1,-4,-3,7,13,-7,-0.09
Cc1sc(-c2ccncc2)nc1OC(=O)c1ccc(Cl)cc1,-6,x,7,36*,0,0.48
Cc1sc2nc(SCC(=O)c3cc(C)n(CC4CCCO4)c3C)n(C(C)C)c(=O)c2c1C (centres undefined),3,-1,7,30*,-4,0.29
Cc1c(NC(=O)CN2CCN(C(c3ccccc3)c3ccccc3)CC2)c(=O)n(-c2ccccc2)n1C,3,4,4,7,-8,-3.5*
c1csc(Cn2c(-c3cccs3)nc3ccccc32)c1,3,7,2,27,-5,-2.7
COc1cccc(Nc2nc3ccccc3n3cnnc23)c1,2,x,9,33*,-7,x
C=CCn1c(=O)c(C(=O)Nc2cccnc2)c(O)c2ccccc21,23*,x,2,x,x,-0.03
COc1cc(/C=C(/C(=O)c2cccs2)c2nc3ccccc3[nH]2)ccc1O,-7,x,5,6,2,-0.85
Cc1onc(-c2ccccc2Cl)c1C(=O)NC1CCS(=O)(=O)C1 (centres undefined),-2,-10,10,-4,0,x
O=C(c1ccco1)N1CCN(c2ncnc3c2[nH]c2ccc(Br)cc23)CC1,0,65*,5,19,11,1.3
Cc1ccc(NC(=O)N2CCC(C(=O)NCc3ccccc3)CC2)cc1,2,-22,5,-1,-5,-0.16
Cc1ccc(C(C)NC(=O)c2cc(C)oc2C)cc1 (centres undefined),4,8,6,33*,2,-0.51
CCOC(=O)c1ccc2c(c1)N(Cc1ccccc1C)C(=O)c1ccccc1S2=O (centres undefined),-2,14,8,31*,2,-0.85
O=c1[nH]c(SCc2cccc(Cl)c2)nc2c1CCCC2,-1,2,10,34*,0,-1.7
O=C(c1ccc(Cl)cc1)N1CCC(O)(CSc2ccc(Cl)cc2Cl)CC1,4,x,x,94*,15,-1.9
Cc1sc2nc(SCc3nnc(-c4cccs4)o3)n(C3CCCC3)c(=O)c2c1C,5,14,10,30*,26,-0.51
SMILES,FAK blocker,tolC growth inh,Candida biofilm,PostGolgi ctrl,PostGolgi yeast,PTK2B oligo ant
O=C(C#Cc1cccc([N+](=O)[O-])c1)c1ccccc1,0,x,6,64*,91*,-0.62
COc1ccc(Cn2nnnc2C(c2cc3cccc(C)c3[nH]c2=O)N2CCOCC2)cc1 (centres undefined),5,-10,-3,34*,2,0.33
N#Cc1ccc(-n2nccc2-c2cnc3n(c2=O)CCS3)cc1,-2,x,-2,2,1,0.64
CN1CCN(S(=O)(=O)c2ccc3ccccc3c2)CC1,-2,-13,9,15,7,x
CC(=O)c1ccc(NC2=C(N3CCOCC3)C(=O)c3ccccc3C2=O)cc1,11,x,x,34*,1,0.63
CCOC(=O)CN1CC23C=CC(O2)C(C(=O)Nc2ccc(F)c(C)c2)C3C1=O (centres undefined),0,-20,10,36*,7,-0.43
COc1ccc(S(=O)(=O)Nc2ccccc2SC)cc1C,-1,20,-3,36*,1,-1.5
O=C(NCCc1ccccn1)C1CCCN(S(=O)(=O)Cc2ccccc2)C1 (centres undefined),1,-7,6,10,3,-0.23
Cc1ccc(C(c2ccc(C)o2)c2cccc([N+](=O)[O-])c2O)o1,2,x,-5,16,3,-0.14
